Published values gathered from unrelated publications.
Each line is one published result; the experiments were not run side by side.
ADORA1: Adenosine receptor A1 (ADORA1, Homo sapiens, UniProt P30542)
RPS6KB2: Ribosomal protein S6 kinase beta-2 (RPS6KB2, Homo sapiens, UniProt Q9UBS0)
AXL: Tyrosine-protein kinase receptor UFO (AXL, Homo sapiens, UniProt P30530)

Structure (SMILES)	target	test	test system	conditions	endpoint	value
Cc1cc(F)cc2c(CCC(=O)N[C@@H]3C(=O)NC[C@H]3O)c(-c3ccc(F)cc3)[nH]c12	ADORA1	cell-free assay	–	10 µM	inhibition	4%
COc1ccc2oc(-c3ccc4nc(N)oc4c3)c/c(=N\c3ccccc3NC(=O)CCN)c2c1	RPS6KB2	binding	–	1 µM	remaining binding	93%
NC/C(=C\F)COc1cccc(Cn2c(=S)[nH]c(=O)c3[nH]cnc32)c1	ADORA1	ligand displacement, radioligand	–	10 µM	inhibition	< 50%
C#Cc1cc(-c2cc(Nc3nc(N[C@@H](C)c4ccc(F)cn4)ncc3Cl)n[nH]2)ccc1C=O	RAC-gamma serine/threonine-protein kinase (AKT3, Homo sapiens, UniProt Q9Y243)	enzyme activity, inhibitor	–	0.2 µM	inhibition	17.4%
COc1nc(-c2cccc(-c3ccccc3)c2C)ccc1CNCCNC(=O)CCCCCCCCCCC(=O)N1CCN(CCNC(=O)c2cc3c(=O)n4cccc(C)c4nc3n(CCc3cccs3)c2=N)CC1	Programmed cell death 1 ligand 1 (CD274, Homo sapiens, UniProt Q9NZQ7)	protein level, degrader, western blot	HL-60	1 µM	Dmax	53.9%
CS(=O)(=NC#N)c1ccccc1Nc1nc(Nc2ccnc(CO)c2)ncc1Cl (stereo not drawn)	AXL	enzyme activity, inhibitor	–	1 µM	remaining activity	14.7%
Cc1cc(O)c(-c2ccc([C@@H](C)CN(C)C)cc2)c2c1[nH]c(=O)c1sccc12	RPS6KB2	enzyme activity, inhibitor	–	0.1 µM	inhibition	-3.41%
C#Cc1cnc(Nc2ccc(CO)cc2)nc1Nc1ccccc1C(=O)NC	AXL	enzyme activity, inhibitor	–	1 µM	remaining activity	1.65%
C1=C/COCc2cc(ccc2OCCN2CCCC2)Nc2nccc(n2)-c2cccc(c2)COC/1	Ephrin type-A receptor 4 (EPHA4, Homo sapiens, UniProt P54764)	binding	–	0.1 µM	remaining binding	100%
CC(C)C[C@H](NC(=O)CNC(=O)[C@H](Cc1ccc(O)cc1)NC(=O)[C@H](CO)NC(=O)[C@H](Cc1c[nH]c2ccccc12)NC(=O)[C@H](Cc1c[nH]cn1)NC(=O)[C@@H]1CCC(=O)N1)C(=O)N[C@@H](CCCNC(=N)N)C(=O)N1CCC[C@H]1C(=O)NCC(N)=O	Gonadotropin-releasing hormone receptor (GNRHR, Homo sapiens, UniProt P30968)	inositol phosphate, agonist, TR-FRET	HEK-293T	1 h	Emax	100%
CCCCC(=O)Nc1ccc(-c2ccc3ncn(CCC)c(=O)c3c2)cn1	Serine/threonine-protein kinase 32A (STK32A, Homo sapiens, UniProt Q8WU08)	binding, competition with immobilised ligand	–	0.5 µM	remaining binding	86%
CCN1/C(=C/C(C)=O)Sc2ccc(F)cc21	ADORA1	ligand displacement, radioligand	–	10 µM	inhibition	2.48%
